Activity calls are given as the source filed them.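 The calls were made as follows, unless noted: active = viability at or below 10% of carrier control in both of two separate runs; inconclusive = viability at or below 10% in only one of the two runs; inactive = the rest.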
Columns and labels:
[1] = Her2 expression decrease, cell viability multiplex – SKBR3 breast tumor cells, AlphaScreen, ATP viability, primary screen (AID 461;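 active = Her2 level under about 52% in both replicate screens, with viability over 70% of control, limit read from the data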;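 as to Her2 level: lower value means less Her2 protein in the cells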;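 as to viability: percent of carrier control wells set as 100% viability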); settings: SKBR3 Her2 protein level, 18-24 h, measured here: SKBR3 viability, ATP luminescence, at 10 µM
[2] = molecular target: Receptor tyrosine-protein kinase erbB-2 (Homo sapiens) (UniProt P04626); experiment: as above; settings: 18-24 h, at 10 µM, stronger effect = lower value
Receptor tyrosine-protein kinase erbB-2 (Homo sapiens), sequence (P04626 whole entry, looked up): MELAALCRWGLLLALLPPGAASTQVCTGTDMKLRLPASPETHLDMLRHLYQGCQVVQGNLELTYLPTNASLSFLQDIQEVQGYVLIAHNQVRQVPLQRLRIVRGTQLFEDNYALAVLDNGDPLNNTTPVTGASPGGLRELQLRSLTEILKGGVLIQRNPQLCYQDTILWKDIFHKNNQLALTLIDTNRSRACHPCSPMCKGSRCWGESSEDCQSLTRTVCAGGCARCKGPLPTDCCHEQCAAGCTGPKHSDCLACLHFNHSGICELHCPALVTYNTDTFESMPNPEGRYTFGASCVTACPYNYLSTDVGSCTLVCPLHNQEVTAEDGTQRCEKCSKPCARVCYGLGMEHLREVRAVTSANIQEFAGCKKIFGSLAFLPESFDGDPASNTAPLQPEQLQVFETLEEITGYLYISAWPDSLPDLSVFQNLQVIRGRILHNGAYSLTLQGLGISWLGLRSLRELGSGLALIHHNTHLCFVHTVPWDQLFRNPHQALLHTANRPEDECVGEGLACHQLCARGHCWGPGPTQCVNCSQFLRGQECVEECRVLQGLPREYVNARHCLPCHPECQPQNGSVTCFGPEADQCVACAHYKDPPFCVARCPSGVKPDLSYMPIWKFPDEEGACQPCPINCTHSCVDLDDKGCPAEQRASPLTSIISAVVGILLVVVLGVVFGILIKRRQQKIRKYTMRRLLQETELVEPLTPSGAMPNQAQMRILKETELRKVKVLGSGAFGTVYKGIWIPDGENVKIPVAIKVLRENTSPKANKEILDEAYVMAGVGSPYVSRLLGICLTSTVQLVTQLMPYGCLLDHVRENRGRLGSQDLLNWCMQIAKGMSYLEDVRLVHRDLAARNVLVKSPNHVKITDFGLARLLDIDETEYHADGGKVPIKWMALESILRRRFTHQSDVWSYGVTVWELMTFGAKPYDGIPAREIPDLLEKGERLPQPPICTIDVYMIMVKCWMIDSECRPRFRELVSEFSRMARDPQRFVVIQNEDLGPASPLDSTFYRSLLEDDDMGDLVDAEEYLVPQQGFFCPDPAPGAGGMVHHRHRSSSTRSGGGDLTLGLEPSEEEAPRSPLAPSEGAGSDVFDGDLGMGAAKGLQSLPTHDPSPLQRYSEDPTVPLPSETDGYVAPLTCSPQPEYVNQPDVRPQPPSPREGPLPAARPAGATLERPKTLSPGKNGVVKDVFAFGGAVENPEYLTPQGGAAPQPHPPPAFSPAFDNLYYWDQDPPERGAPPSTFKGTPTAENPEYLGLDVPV

[3] = reduced viability of SK-BR-3 breast cancer cells – cell-based, 24 h, human, pilot screen (AID 572); settings: SK-BR-3 viability, CellTiter-Glo luminescence, at 10 µM, stronger effect = lower value;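 also: compound exposure lasted between 18 and 24 h rather than exactly 24 h; 100% = carrier-treated control wells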
[4] = HUVEC growth inhibition – cell-based, human, primary screen (AID 575;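 active = viability at or below 30% in both replicate assays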;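 also: 100% = median of untreated cell wells with 0.1% DMSO on each plate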); settings: HUVEC proliferation, CellTiter-Glo luminescence, 72 h; at 10 µM; stronger effect = lower value
Summary of the method: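 Test system: primary human umbilical vein endothelial cells. Quantity: 1250 cells/well. Compound: single 10 µM dose, 0.1% DMSO, from 5x medium stock. Timing: 72 h treatment at 37 °C. Detection: ATP-based CellTiter-Glo luminescent read. Benchmarks: vehicle and MePR control wells. Format: 384-well plates coated with collagen.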

[5] = H69AR cell proliferation blockers – human, duplicate replicates, primary screen (AID 580;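 active = viability at or under a set limit in both replicates, limit being median viability minus 3 SD, cut at about 48% in these data, passing the limit was not always enough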;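 also: 100% = mean luminescence of untreated wells and 0% = no signal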); settings: H69AR lung tumor cells viability, ATP luminescence, 72 h; at 10 µM; stronger effect = lower value
[6] = MRP1 drug-resistance reversers in H69AR cells – cell-based, doxorubicin co-treatment, pilot screen (AID 601;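 active = viability loss from added drug above about 55%, and viability with drug at most 40%, in both replicates, limit read from the data, passing the limit was not always enough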); settings: CellTiter-Glo, 72 h, at 10 µM; for differential viability (reversal): stronger effect = higher value
[7] = yeast transport mutant growth inhibition pilot in 384-well plates, post-Golgi transport modulator project (AID 636; in the data active = inhibition above about 31%); settings: absorbance 615 nm, about 18 h, stronger effect = higher value
[8] = growth suppression of yeast trafficking mutant, preliminary HTS, modulators of trafficking downstream of Golgi apparatus project, 1536-format plate, OD 615 nm (AID 637; in the data active = inhibition above about 30%); settings: yeast transport mutant growth, absorbance 615 nm, 18 h; stronger effect = higher value
[9] = H69AR cells + 2 uM doxorubicin, measured here: viability with 2 uM doxorubicin, stronger effect = lower value
[10] = H69AR cells, compound alone cytotoxicity

| SMILES | viability [1] [%] | Her2 level [2] | viability [3] | viability [4] | viability [5] | differential viability (reversal) ([6]; H69AR cells + 2 uM doxorubicin) | viability [6, 9] [%] | viability [6, 10] [%] | inhibition [7] | inhibition [8] |
| --- | --- | --- | --- | --- | --- | --- | --- | --- | --- | --- |
| Cc1cc(C)nc(SCC(=O)Nc2ccc(S(=O)(=O)Nc3nccs3)cc2)n1 | 110 | 107% (inactive) | 110% (inactive) | 97.4% (inactive) | 95.7% (inactive) | 4.67% (inactive) | 91 | 95.7 | -1.76% (inactive) | 5.9% (inactive) |
| Cc1cc(-n2c(C)cc(C(=O)CSc3nc4ccccc4c(=O)n3Cc3ccco3)c2C)no1 | 105 | 83.5% (inactive) | 105% (inactive) | 92.2% (inactive) | 93.8% (inactive) | 4.09% (inactive) | 89.7 | 93.8 | -6.8% (inactive) | -1.43% (inactive) |
| Cc1c(C#N)sc2nc(-c3ccccc3)nc(N3CCCC3)c12 | 85.5 | 83% (inactive) | 85.5% (inactive) | 82.1% (inactive) | 77% (inactive) | -11.2% (inactive) | 88.1 | 77 | -3.59% (inactive) | -8% (inactive) |
| Cc1ccc2cc(C#N)c(NCCCNC(=O)C3CCCO3)nc2c1 (stereo not given) | 106 | 73% (inactive) | 106% (inactive) | 104% (inactive) | 99% (inactive) | 12.6% (inactive) | 86.4 | 99 | -6.71% (inactive) | 6.19% (inactive) |
| CC1=C(n2nnc3ccccc32)C(c2ccccc2)C(C#N)=C(N)O1 (stereo not given) | 72 | 73% (inactive) | 72% (inactive) | 82.8% (inactive) | 83.8% (inactive) | 1.96% (inactive) | 81.9 | 83.8 | -3.9% (inactive) | -4.1% (inactive) |
| COCCN1C(=O)C(=O)/C(=C(/O)c2cccc(S(=O)(=O)N(C)C)c2)C12C(=O)N(C)c1ccccc12 (stereo not given) | 110 | 91.5% (inactive) | 110% (inactive) | 110% (inactive) | 99.5% (inactive) | 3.6% (inactive) | 95.9 | 99.5 | -7.76% (inactive) | -2.38% (inactive) |
| CC(C)COc1ccc(C2NC(=O)NC2=O)cc1 (stereo not given) | 85.5 | 106% (inactive) | 85.5% (inactive) | 96.3% (inactive) | 103% (inactive) | -0.53% (inactive) | 103 | 103 | -0.52% (inactive) | -8.67% (inactive) |
| Cn1c2c(c(=O)n(C)c1=O)C(CC(=O)Nc1ccccc1)C(=O)N2 (stereo not given) | 106 | 78.5% (inactive) | 106% (inactive) | 106% (inactive) | 108% (inactive) | 21.8% (inactive) | 86.4 | 108 | -2.97% (inactive) | 8.57% (inactive) |
| O=C(COC(=O)CCC(=O)c1cccs1)NCc1ccco1 | 98 | 109% (inactive) | 98% (inactive) | 89.3% (inactive) | 79.8% (inactive) | 2.55% (inactive) | 77.3 | 79.8 | -3.59% (inactive) | -1.5% (inactive) |
| CC1(C)CC(CCNC(=O)c2ccco2)CC(C)(C)N1 | 106 | 92% (inactive) | 106% (inactive) | 84.2% (inactive) | 98.8% (inactive) | 2.95% (inactive) | 95.8 | 98.8 | -3.73% (inactive) | -4.76% (inactive) |
| CC1CCN(C(=O)Cn2c(=O)oc3ccccc32)CC1 | 86.5 | 108% (inactive) | 86.5% (inactive) | 95.1% (inactive) | 90.7% (inactive) | 6.24% (inactive) | 84.5 | 90.7 | 0.53% (inactive) | -6.55% (inactive) |
| CCC(=O)N1CCc2cc(OC)c(OC)cc2C1COc1ccc(C(=O)OC)cc1 (stereo not given) | 94.5 | 83% (inactive) | 94.5% (inactive) | 87.2% (inactive) | 91.5% (inactive) | -2.33% (inactive) | 93.9 | 91.5 | -5.33% (inactive) | 1.61% (inactive) |
| O=C(CSc1nc2ccccc2n1CC(=O)N1CCCC1)Nc1nccs1 | 106 | 93% (inactive) | 106% (inactive) | 98.4% (inactive) | 95.3% (inactive) | 16.4% (inactive) | 78.9 | 95.3 | -0.92% (inactive) | -6.73% (inactive) |
| Cc1cccc(NC(=O)CC(C)(C)C)c1 | 110 | 90.5% (inactive) | 110% (inactive) | 92.4% (inactive) | 97.9% (inactive) | 2.31% (inactive) | 95.6 | 97.9 | -6.53% (inactive) | -5.08% (inactive) |
| O=C(CN1CCCN(S(=O)(=O)c2ccc(Br)cc2)CC1)Nc1ccc2cn[nH]c2c1 | 106 | 109% (inactive) | 106% (inactive) | 73.1% (inactive) | 7.15% (active) | -13.3% (inactive) | 20.5 | 7.15 | -2.37% (inactive) | 2.79% (inactive) |
| CN(C)c1nc(N)nc(-c2nc3ccccc3s2)n1 | 73 | 89% (inactive) | 73% (inactive) | 85.1% (inactive) | 91.7% (inactive) | 6.39% (inactive) | 85.3 | 91.7 | -6.62% (inactive) | -1.64% (inactive) |

| SMILES | viability [1] [%] | Her2 level [2] | viability [3] | viability [4] | viability [5] | differential viability (reversal) ([6]; H69AR cells + 2 uM doxorubicin) | viability [6, 9] [%] | viability [6, 10] [%] | inhibition [7] | inhibition [8] |
| --- | --- | --- | --- | --- | --- | --- | --- | --- | --- | --- |
| O=C(Nc1ccccc1)N(CCN1CCOCC1)Cc1ccccc1F | 106 | 103% (inactive) | 106% (inactive) | 92.2% (inactive) | 92.3% (inactive) | -16% (inactive) | 108 | 92.3 | 2.11% (inactive) | 1.64% (inactive) |
| CC(Oc1ccc(Cl)cc1Cl)c1nc(-c2ccc(NC(=O)c3cccnc3)cc2)no1 (stereo not given) | 93.5 | 74.5% (inactive) | 93.5% (inactive) | 55% (inactive) | 8.04% (active) | -10.7% (inactive) | 18.8 | 8.04 | 0% (inactive) | 22.2% (inactive) |
| Cc1ccc2c(c1C)NC(C)CC2C (stereo not given) | 100 | 82% (inactive) | 100% (inactive) | 103% (inactive) | 97.2% (inactive) | 8.96% (inactive) | 88.2 | 97.2 | -0.39% (inactive) | -0.73% (inactive) |
| CCOC(=O)N1CCN(C(=O)c2csc3c2CCCCC3)CC1 | 93.5 | 112% (inactive) | 93.5% (inactive) | 94.9% (inactive) | 90.8% (inactive) | -1.73% (inactive) | 92.5 | 90.8 | 0.51% (inactive) | -13.7% (inactive) |
| CN(C(=O)CSc1nc2c(c(=O)[nH]1)CCCC2)C1CCCCC1 | 95 | 105% (inactive) | 95% (inactive) | 77.1% (inactive) | 93.3% (inactive) | 1.09% (inactive) | 92.2 | 93.3 | -1.97% (inactive) | -8.89% (inactive) |
| CCn1c(C)c(CCC(=O)O)c(=O)n2nc(-c3ccccc3OC)cc12 | 91 | 104% (inactive) | 91% (inactive) | 100% (inactive) | 87.4% (inactive) | -1.22% (inactive) | 88.6 | 87.4 | -0.14% (inactive) | 23.6% (inactive) |
| CCOC(=O)CSC1=C(C#N)C(=O)NC(c2ccc(OC)c(OC)c2)S1 (stereo not given) | 104 | 99% (inactive) | 104% (inactive) | 74.6% (inactive) | 97.2% (inactive) | -1.72% (inactive) | 99 | 97.2 | -4.79% (inactive) | 0.16% (inactive) |
| CCN(C(=O)CCc1nc(-c2ccccc2F)no1)c1cc(OC)ccc1OC | 87.5 | 130% (inactive) | 87.5% (inactive) | 68.1% (inactive) | 92.4% (inactive) | -2.4% (inactive) | 94.8 | 92.4 | 1.71% (inactive) | 0.33% (inactive) |
| O=C(NCCCN1CCCC1=O)c1ccc2c(c1)NC(=O)C(N1CCOCC1)S2 (stereo not given) | 143 | 94.5% (inactive) | 143% (inactive) | 115% (inactive) | 89.5% (inactive) | 6.1% (inactive) | 83.3 | 89.5 | -6.4% (inactive) | 0.82% (inactive) |
| O=S(=O)(c1ccccc1)c1nc(-c2ccco2)oc1NCCCN1CCOCC1 | 91 | 100% (inactive) | 91% (inactive) | 84.6% (inactive) | 95.4% (inactive) | -1.43% (inactive) | 96.8 | 95.4 | -1.73% (inactive) | -3.23% (inactive) |
| Cc1nc(NC2=NCN(CC3CCCO3)CN2)nc2ccccc12 (stereo not given) | 98.5 | 83% (inactive) | 98.5% (inactive) | 86.2% (inactive) | 85.1% (inactive) | -13.8% (inactive) | 98.9 | 85.1 | -5.07% (inactive) | -3.81% (inactive) |
| COc1cc(NC(=O)C(C)Oc2ccccc2)c(C(=O)O)cc1OC (stereo not given) | 116 | 90% (inactive) | 116% (inactive) | 96.4% (inactive) | 92.8% (inactive) | 11.7% (inactive) | 81.1 | 92.8 | -7.07% (inactive) | 2.13% (inactive) |
| Cn1c(=O)cc(OCC(=O)N2CCN(c3cccc(C(F)(F)F)c3)CC2)c2ccccc21 | 89 | 82% (inactive) | 89% (inactive) | 90.7% (inactive) | 75.3% (inactive) | -10% (inactive) | 85.3 | 75.3 | -6.27% (inactive) | 5.57% (inactive) |
| CCOc1cc(C2C(C(=O)c3ccccc3)=C(C(=O)OC)Nc3nnnn32)ccc1O (stereo not given) | 113 | 96% (inactive) | 113% (inactive) | 91.6% (inactive) | 97.6% (inactive) | 16.4% (inactive) | 81.2 | 97.6 | -1.84% (inactive) | -5.45% (inactive) |
| Cc1c(/C(O)=C2/C(=O)C(=O)N(CCN3CCOCC3)C2c2cccnc2)cnn1-c1ccccc1 (stereo not given) | 85.5 | 108% (inactive) | 85.5% (inactive) | 110% (inactive) | 91.5% (inactive) | 9.19% (inactive) | 82.3 | 91.5 | 1.45% (inactive) | -1.09% (inactive) |

Source: PubChem BioAssay
